Assay outcomes deposited in PubChem by several laboratories.
CHOP inh: blocks CHOP induction under ER stress | CHO-K1 CHOP-promoter luciferase, tunicamycin-induced, 15-18 h | inhibition, % at 10 µM | 220,000 tested, 3.8% active | AID 2732;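 active = compounds that reduced the stress-induced luciferase reporter signal by more than about 70% of percent inhibition, limit read from the data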
Wee1 degr inh: human Wee1 degradation inhibition, primary screen; P30291; HeLa Luc-Wee1K328M stability, luciferase luminescence; 100% = proteasome inhibitor MG132 effect; reporter increase, % at 5 µM; 220,000 tested, 1.2% active; AID 1321;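 active = activation above the mean of all tested compounds plus 3 SD, set per screening run, cut at about 8.8% in these data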;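 note: cells exposed to compound for 20 h before luminescence read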
PKD1 inh: PKD1 (human) kinase inhibition; Q15139; PKD1 kinase fluorescence polarization assay; inhibition, % (test concentration not listed); 200,000 tested, 0.056% active; AID 797
Target sequence (Q15139 whole entry, looked up): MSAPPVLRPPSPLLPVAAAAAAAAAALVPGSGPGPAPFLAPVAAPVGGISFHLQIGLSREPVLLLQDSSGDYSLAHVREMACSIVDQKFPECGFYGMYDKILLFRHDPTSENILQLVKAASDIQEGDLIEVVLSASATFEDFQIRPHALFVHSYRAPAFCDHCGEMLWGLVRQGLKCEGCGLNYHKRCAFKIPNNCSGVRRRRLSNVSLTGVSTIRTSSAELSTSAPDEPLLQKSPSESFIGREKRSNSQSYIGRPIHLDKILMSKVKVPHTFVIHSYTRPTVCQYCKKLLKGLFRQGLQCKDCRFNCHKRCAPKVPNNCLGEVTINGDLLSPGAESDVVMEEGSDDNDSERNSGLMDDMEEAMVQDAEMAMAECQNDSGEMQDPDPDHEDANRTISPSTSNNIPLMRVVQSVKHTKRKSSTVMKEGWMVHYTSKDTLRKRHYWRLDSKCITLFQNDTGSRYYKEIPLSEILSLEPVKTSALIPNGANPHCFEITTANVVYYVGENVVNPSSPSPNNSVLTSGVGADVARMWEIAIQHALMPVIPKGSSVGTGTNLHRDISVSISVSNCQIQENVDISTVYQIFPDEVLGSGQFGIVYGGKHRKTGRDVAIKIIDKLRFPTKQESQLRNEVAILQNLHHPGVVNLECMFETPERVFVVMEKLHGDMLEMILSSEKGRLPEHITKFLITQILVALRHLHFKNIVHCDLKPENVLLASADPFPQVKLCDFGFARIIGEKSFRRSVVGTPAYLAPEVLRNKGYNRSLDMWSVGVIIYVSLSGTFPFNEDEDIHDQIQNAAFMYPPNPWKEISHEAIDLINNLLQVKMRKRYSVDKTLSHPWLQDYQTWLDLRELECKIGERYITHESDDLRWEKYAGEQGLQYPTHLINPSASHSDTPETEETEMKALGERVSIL
Rad51 HR inh: Rad51 (human) homologous recombination inhibition; 200,000 tested, 0.085% active; hRad51 DNA strand exchange, fluorescence dequenching; AID 1385; Q06609; inhibition, % at 10 µM;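 active = inhibition above 40% at the single screening dose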
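Material: Human Rad51 nucleoprotein filaments preassembled on unlabelled ssDNA | Also added: Labelled 47-mer dsDNA for strand exchange | Dosing: Single dose, 10 µM final compound | Schedule: 30-min compound preincubation and 15-min exchange, both room temperature | Technique: Fluorescence dequenching at 485/520 nm | Measure: Percent inhibition relative to plate controls and blanks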
L major viab: Leishmania major promastigote growth inhibition. Leishmania major promastigotes, resazurin fluorescence viability. inhibition, % at 10 µM. 200,000 tested, 9% active. AID 1063;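 note: promastigotes grown with compound for 44 hours at 28 °C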
Arbovirus inh: blocks arbovirus infection; arbovirus infection cell-based antiviral screen; inhibition, % at 10 µM; 200,000 tested, 0.37% active; in the data active = inhibition above about 30%
Each line names hits and unclear results; the compound was inactive in the other large screens. This is a sample that favours compounds with a hit; in the whole collection about 12% have one here. Cut-off read from the data, not from the text of the source, unless noted: active = inhibition above about 50%; inactive = the rest.

Cc1ccc(S(=O)(=O)NCC(c2cccnc2)N2CCOCC2)cc1 (stereo not drawn)	none
Oc1ccc(/C=N/NC(=S)N2CCOCC2)cc1	none
COc1ccc(OCc2cc(C(=O)O)c(C)o2)cc1	none (no result: PKD1 inh, L major viab, Arbovirus inh)
COc1cc(CNCc2ccccn2)ccc1OCc1ccc(Cl)cc1	L major viab 96
Cc1cccc(C)c1NC(=S)NCc1ccncc1	none (no result: PKD1 inh, L major viab, Arbovirus inh)
CSc1cccc(NC(=S)Nc2cc(C)ccc2C)c1	none (no result: PKD1 inh, L major viab, Arbovirus inh)
CSc1ccc(CNc2ccc(C)c(C)c2)cc1	CHOP inh 91.6
S=c1[nH]nc(-c2ccc3ccccc3n2)n1-c1ccccc1Cl	L major viab 52
CCOc1ccc(C(=O)/C=C/c2ccc(OC)c(OC)c2)cc1	L major viab 86
O=C(NCc1ccccc1)C1=C[C@H](c2csc3ccccc23)C[C@H](OCc2ccc(CO)cc2)O1	none (no result: Wee1 degr inh, PKD1 inh, L major viab, Arbovirus inh)
CC(C)n1nc(C(=O)OCn2nnc3ccccc3c2=O)c2ccccc2c1=O	none
Cc1nc(N2CCOCC2)[nH]c(=O)c1C	none
Cn1c(=O)n(C)c2cc(/C=N/N=C3/NC(=O)C(CC(=O)O)S3)ccc21 (stereo not drawn)	none
OC(CSc1ccccc1Cl)CN1CCN(c2ccc(F)cc2)CC1 (stereo not drawn)	L major viab 91
Cc1ncc(CN2CCCC(CCC(=O)NCc3ccc(F)c(F)c3)C2)s1 (stereo not drawn)	L major viab 88
CN(C)/C=C(/C#N)C(=O)c1cccc(Oc2ccc(C(C)(C)C)cc2)c1	CHOP inh 93.2
CC(C)c1cccc(C(C)C)c1NC(=O)CNCc1ccccc1F	L major viab 60
Cc1ccc(NC(=O)C(=O)NCCCN2CCOCC2)c(C)c1	none (no result: PKD1 inh, L major viab, Arbovirus inh)
CCO[C@H]1OC(C(=O)N2CCN(Cc3ccccc3)CC2)=C[C@@H](C2CCCCC2)[C@@H]1CCCO	none
Cn1nnnc1SCC(=O)N1c2ccccc2CCc2ccccc21	none
CCc1ccccc1NC(=S)N1N=CCC1c1ccccc1 (stereo not drawn)	Wee1 degr inh 8.8
CC/S(C)=N/S(=O)(=O)c1ccc(C)cc1 (stereo not drawn)	none
CC1C2CC(C/C2=N/NC(=O)c2cccs2)C1(C)C (stereo not drawn)	L major viab 95.5
COc1ccc(OCCOCCOc2ccc(C)cc2[N+](=O)[O-])cc1	none
Cc1ccc(S(=O)(=O)c2nc(-c3cccs3)oc2NCCCN(C)C)cc1	L major viab 98 (no result: Rad51 HR inh)
COc1ccc(C(=O)C(c2ccccc2)N2CCOCC2)cc1 (stereo not drawn)	none
COC(=O)c1cn(-c2ccc(Cl)cc2)c(=O)c2ccccc12	L major viab 58
COc1ccc(NC(=O)CCCc2c[nH]c3ccccc23)cc1OC	none
Brc1cccc(OCCCCN2CCCCC2)c1	L major viab 98 (no result: Rad51 HR inh)
COc1cc(CNCc2ccccc2)cc(Cl)c1OC	L major viab 66
COc1cc(/C=C(/C(=O)c2cccs2)c2nc3ccccc3[nH]2)cc(OC)c1O	L major viab 100
O=C1CC(N2CCN(c3ccccc3F)CC2)C(=O)N1c1ccc(F)cc1 (stereo not drawn)	none (no result: CHOP inh, Arbovirus inh)
Nc1nc(SCC(=O)Nc2ccc(Cl)cc2)[nH]c(=O)c1-c1ccccc1	none
Cc1ccc(CNS(=O)(=O)NCc2ccc(Cl)cc2)cc1	none
Cc1c(CN2CCCC(C(=O)c3cccc(OC(C)C)c3)C2)c(=O)n(-c2ccccc2)n1C (stereo not drawn)	none
O=[N+]([O-])c1cc(S(=O)(=O)C(F)(F)F)ccc1N1CCN(c2ccccc2)CC1	L major viab 68
COc1cccc(C2CCCCN(C)C2=O)c1 (stereo not drawn)	none (no result: PKD1 inh, L major viab, Arbovirus inh)
Cc1ccc(C)c2[nH]c(=O)c(CN(CCN3CCCC3)C(=O)Nc3cccc(Cl)c3)cc12	L major viab 100.5 (no result: CHOP inh)
CCOC(=O)C1(CCCc2ccccc2)CCN(C2CCSCC2)CC1	L major viab 85, Arbovirus inh 30
COc1cc(-c2nc(=S)[nH][nH]2)cc(OC)c1OC	none
Cc1ccc(N2CCN(C(=O)NC3CCCCC3)CC2C)cc1 (stereo not drawn)	none (no result: PKD1 inh, L major viab, Arbovirus inh)
C=C(C)CNC(=S)N/N=C/c1ccc([N+](=O)[O-])cc1	none
C=CCN(C(=O)CNC(=O)c1ccco1)C(C(=O)NC1CCCCC1)c1ccc(OC)cc1 (stereo not drawn)	none
CCOc1ccc2[nH]c(=O)c(CN(Cc3cccs3)Cc3nnnn3C(C)(C)CC)cc2c1	L major viab 58.9
CCC(=O)c1ccc(SC(=O)N(C)C)cc1O	none (no result: PKD1 inh, L major viab, Arbovirus inh)
CCOc1cc(S(=O)(=O)NCCc2cccc(C)c2)c(OCC)cc1-n1cnnn1	none
C/C(=N\NC(=O)CCCOc1ccc(Cl)cc1C)c1ccc(C)o1	none (no result: Rad51 HR inh)
Nc1nn(-c2ccccc2Cl)cc1-c1nn[nH]n1	none (no result: PKD1 inh, L major viab, Arbovirus inh)
O=C(CSc1oc(-c2cccs2)nc1S(=O)(=O)c1ccccc1)NC1CCCCC1	L major viab 98
C(=C\c1ccccn1)/c1cccnc1	none (no result: PKD1 inh, L major viab, Arbovirus inh)
O=C(NC1CCCC1)C(c1ccccc1)N(Cc1ccc2c(c1)OCO2)C(=O)Cc1cccs1 (stereo not drawn)	L major viab 82
COC(=O)c1cc(OC)c(OC)c(OC)c1[N+](=O)[O-]	none (no result: PKD1 inh, L major viab, Arbovirus inh)
Cc1cc(C)c2cc(CN(Cc3ccc4c(c3)OCO4)Cc3nnnn3Cc3ccco3)c(=O)[nH]c2c1	CHOP inh 71.4
C=CCn1c(=NC(=O)C2CCCCC2)sc2cc(NC(C)=O)ccc21	L major viab 79.5
CCN(CC(=O)NC(C)(C)C)C(=O)c1ccc2c(c1)S(=O)(=O)c1ccccc1C2=O	none
Oc1ccc(CNc2ccccc2F)c2cccnc12	L major viab 73.1
COc1cccc2c1C(=O)O/C2=C/c1ccc2c(c1)OCO2	CHOP inh 85.1
COc1ccc(CCNC(=O)c2cc3c(=O)n(C)c4ccccc4c3n2C)c(OC)c1	none (no result: PKD1 inh, L major viab, Arbovirus inh)
O=C(CN1C(=O)CCC1=O)Nc1cccc2c1C(=O)NC2=O	none
N#Cc1ncc(Cl)c2ccccc12	none (no result: PKD1 inh, L major viab, Arbovirus inh)
Cc1cc(C)n(-c2ccc(C(=O)Nc3ccc(S(=O)(=O)N(C)C)cc3)cc2)n1	none (no result: Rad51 HR inh)
CC(C)Cn1c(/C=N/Nc2nc3ccccc3[nH]2)nc2ccccc21	L major viab 100
CC(=O)Nc1ccc(S(=O)(=O)Oc2ccc(C=O)cc2)cc1	L major viab 78
CCOC(=O)c1cc(-c2ccccc2)n(CC(=O)Nc2ccc(OCC)cc2)c1C	CHOP inh 80
COc1ccc2nc3ccccc3nc2c1N	Wee1 degr inh 9.0 (no result: PKD1 inh, L major viab, Arbovirus inh)
CC1(C(=O)N/N=C/c2ccc([N+](=O)[O-])o2)CC1(Br)Br (stereo not drawn)	L major viab 98
